target: T1, Sterol O-acyltransferase 1 (Rattus norvegicus) (UniProt O70536); test: Serum hypolipidemic activity in rats; format: functional; conditions: not given
T1 sequence (whole entry): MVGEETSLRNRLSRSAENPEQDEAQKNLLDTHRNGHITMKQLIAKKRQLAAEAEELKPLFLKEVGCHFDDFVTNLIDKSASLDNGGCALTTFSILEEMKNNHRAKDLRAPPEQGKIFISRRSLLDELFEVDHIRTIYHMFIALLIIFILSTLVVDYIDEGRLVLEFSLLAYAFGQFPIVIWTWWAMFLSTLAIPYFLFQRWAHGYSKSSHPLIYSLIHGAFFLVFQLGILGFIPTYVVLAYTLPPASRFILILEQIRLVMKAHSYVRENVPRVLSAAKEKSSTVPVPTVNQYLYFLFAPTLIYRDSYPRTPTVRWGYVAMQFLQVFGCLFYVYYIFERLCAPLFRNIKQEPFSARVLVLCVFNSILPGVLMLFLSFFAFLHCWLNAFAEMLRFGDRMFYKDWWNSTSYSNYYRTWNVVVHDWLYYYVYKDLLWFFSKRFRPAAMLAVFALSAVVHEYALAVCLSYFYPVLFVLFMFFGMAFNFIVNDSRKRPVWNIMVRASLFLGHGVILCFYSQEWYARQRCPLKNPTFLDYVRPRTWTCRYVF
Outline: (§1)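 Male CD-1 Sprague-Dawley rats, 140–150 g, fed 1% cholesterol/0.5% cholic acid diet with compound admixed at 0.01% (about 10 mg/kg/day) for 7 days. Serum and liver cholesterol measured by Technicon autoanalyzer methods; expressed as percent of control.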

| Structure (SMILES) | SS [%] |
| --- | --- |
| CCOC(=O)c1ccc(NC(=O)N(Cc2ccccc2)Cc2ccccc2)cc1 | 120 |
| CCCCN(Cc1ccccc1)C(=O)Nc1c(C)cc(C)cc1C | 63 |
| Cc1ccc(NC(=O)N(C2CCCC2)C2CCCC2)c(C)c1 | 98 |
| CCCCN(Cc1ccccc1)C(=O)Nc1cc(Cl)cc(Cl)c1 | 120 |
| O=C(Nc1ccc(Cl)cc1)N(Cc1ccccc1)c1ccccc1 | 67 |
| CCCCN(Cc1ccccc1)C(=O)Nc1ccc(C(=O)O)cc1C | 76 |

target: T1, Sterol O-acyltransferase 1 (Rattus norvegicus); test: Liver hypolipidemic activity in rats; format: functional; conditions: not given; outline: as §1

| Structure (SMILES) | LS [%] |
| --- | --- |
| CCOC(=O)c1ccc(NC(=O)N(Cc2ccccc2)Cc2ccccc2)cc1 | 83 |
| CCCCN(Cc1ccccc1)C(=O)Nc1c(C)cc(C)cc1C | 37 |
| Cc1ccc(NC(=O)N(C2CCCC2)C2CCCC2)c(C)c1 | 113 |
| CCCCN(Cc1ccccc1)C(=O)Nc1cc(Cl)cc(Cl)c1 | 107 |
| O=C(Nc1ccc(Cl)cc1)N(Cc1ccccc1)c1ccccc1 | 102 |
| CCCCN(Cc1ccccc1)C(=O)Nc1ccc(C(=O)O)cc1C | 88 |

target: T1, Sterol O-acyltransferase 1 (Rattus norvegicus); test: In vitro percentage inhibition against Acyl coenzyme A:cholesterol acyltransferase derived from rat adrenals; parameters: concentration or dose not given beside the values; conditions: concentration not given here
Outline: (§2)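 Rat adrenal 1000g supernatant (microsomal ACAT) in 0.2 M KH2PO4 pH 7.4 with BSA; test compound at final 5.2 µg/mL, preincubated 37 °C 10 min; [14C]oleoyl-CoA (0.4 µCi) added, 37 °C 30 min. Cholesteryl ester separated by TLC, scintillation counted; mean percent inhibition against compound-free control.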

| Structure (SMILES) | inhibition [%] |
| --- | --- |
| O=C(Nc1ccc(Cl)c(Cl)c1)N(Cc1ccccc1)Cc1ccccc1 | 95 |
| CSc1ccc(NC(=O)N(Cc2ccccc2)Cc2ccccc2)cc1 | 67 |
| O=C(Nc1cc(Cl)ccc1Cl)N(Cc1ccccc1)Cc1ccccc1 | 82 |
| O=C(Nc1ccc(Cl)c(C(F)(F)F)c1)N(Cc1ccccc1)Cc1ccccc1 | 92 |
| CCCCC(CC)CN(CC(CC)CCCC)C(=O)Nc1ccc(C)cc1C (configuration not stated) | 86 |
| CCCCN(Cc1ccccc1)C(=O)Nc1cc(Cl)c(N)c(Cl)c1 | 61 |
| CCCCCCCCCN(CCCCCCCCC)C(=O)Nc1ccc(C)cc1C | 90 |
| O=C(Nc1cccc(Cl)c1Cl)N(Cc1ccccc1)Cc1ccccc1 | 80 |
| CCc1cccc(C)c1NC(=O)N(Cc1ccccc1)Cc1ccccc1 | 74 |
| CCCCCCCCCCCN(CCCCCCCCCCC)C(=O)Nc1ccc(C)cc1C | 49 |
| O=C(Nc1c(Cl)cccc1Cl)N(Cc1ccccc1)Cc1ccccc1 | 89 |
| CCc1cccc(CC)c1NC(=O)N(Cc1ccccc1)Cc1ccccc1 | 72 |
| O=C(Nc1cc(F)ccc1F)N(Cc1ccccc1)Cc1ccccc1 | 72 |
| Cc1cccc(Cl)c1NC(=O)N(Cc1ccccc1)Cc1ccccc1 | 84 |
| CCCCN(Cc1ccccc1)C(=O)Nc1ccccc1[N+](=O)[O-] | 37 |
| CCCCN(CCCC)C(=O)Nc1cccc(Br)c1 | 86 |
| CCCCN(CCCCC1CCCCC1)C(=O)Nc1ccc(C)cc1C | 40 |
| O=C(Nc1ccc(Cl)cc1Cl)N(Cc1ccccc1)Cc1ccccc1 | 83 |
| CCC(C)N(C(=O)Nc1ccc(C)cc1C)C(C)CC (configuration not stated) | 78 |

| Structure (SMILES) | inhibition [%] |
| --- | --- |
| CCCCN(CCCC)C(=O)Nc1ccc(C)c(C)c1 | 49 |
| CN(C(=O)Nc1cc(Cl)ccc1Cl)c1ccccc1 | 48 |
| CCCCN(CCCC)C(=O)Nc1ccc([N+](=O)[O-])cc1 | 75 |
| CCCCN(CC(c1ccccc1)C1CCCCC1)C(=O)Nc1ccc(C)cc1C (configuration not stated) | 74 |
| CCCCN(CC(C)(c1ccccc1)c1ccccc1)C(=O)Nc1ccc(C)cc1C | 97 |
| Cc1ccc(Cl)cc1NC(=O)NCc1ccccc1 | 33 |
| Cc1cccc(C)c1NC(=O)N(Cc1ccccc1)Cc1ccccc1 | 56 |
| CCN(C(=O)Nc1ccccc1C)c1ccccc1 | 9 |
| CCCCCCCC/C=C/CCCCCCCCN(Cc1ccc(CCCC)cc1)C(=O)Nc1ccc(C)cc1C (stereo in doubt; 160) | 42 |
| CCCCN(CCCC)C(=O)Nc1ccc(I)cc1 | 83 |
| CCCCN(CCCC)C(=O)Nc1cccc(Cl)c1Cl | 85 |
| CCCCN(CCCC)C(=O)Nc1ccc(C(C)=O)cc1 | 55 |
| CCCCN(CCCC)C(=O)Nc1ccc([N+](=O)[O-])cc1Cl | 87 |
| Cc1ccc(C)c(NC(=O)N(Cc2ccccc2)Cc2ccccc2)c1 | 89 |
| COc1ccccc1NC(=O)N(Cc1ccccc1)Cc1ccccc1 | 91 |
| Cc1ccc(NC(=O)NCc2ccccc2)c(C)c1 | 35 |
| CCCCN(CCC12CC3CC(CC(C3)C1)C2)C(=O)Nc1ccc(C)cc1C | 56 |
| CCCCN(CCC(c1ccccc1)c1ccccc1)C(=O)Nc1ccc(C)cc1C | 53 |

target: T1, Sterol O-acyltransferase 1 (Rattus norvegicus); test: In vitro percentage inhibition against acyl coenzyme A:cholesterol acyltransferase derived from rat adrenals; parameters: concentration or dose not given beside the values; conditions: concentration not given here; outline: as §2

| Structure (SMILES) | inhibition [%] |
| --- | --- |
| O=C(Nc1ccc(Br)cc1Br)N(Cc1ccccc1)c1ccccc1 | 82 |
| CCCCN(CCCC)C(=O)Nc1ccc(F)cc1 | 56 |
| CCOC(=O)c1ccc(NC(=O)N(Cc2ccccc2)Cc2ccccc2)cc1 | 93 |
| CCCCN(Cc1ccccc1)C(=O)Nc1cccc(C)c1C | 86 |
| C=CCN(CC=C)C(=O)Nc1ccc(C)cc1C | 43 |
| CCCCN(Cc1ccccc1)C(=O)Nc1cc(C)ccc1C | 93 |
| CCCN(CCC)C(=O)Nc1ccc(C)cc1C | 8 |
| O=C(Nc1ccc(Br)cc1)N(Cc1ccccc1)Cc1ccccc1 | 80 |
| CCCCN(CCCC)C(=O)Nc1cccc(SC)c1 | 85 |
| CCCCN(Cc1ccccc1)C(=O)Nc1c(C)cc(C)cc1C | 76 |
| CCCCN(CCCC)C(=O)Nc1ccc(C)cc1 | 80 |
| CCCCN(CCCC)C(=O)Nc1c(C)cc(C)cc1C | 74 |
| Cc1ccc(NC(=O)N(C2CCCC2)C2CCCC2)c(C)c1 | 90 |
| CCCCOc1ccc(NC(=O)N(Cc2ccccc2)Cc2ccccc2)cc1 | 90 |
| CCCCN(CCCC)C(=O)Nc1ccc(C(C)C)cc1 | 76 |
| Cc1ccc(NC(=O)N(CC(C)C)CC(C)C)c(C)c1 | 80 |
| CCCCN(Cc1ccccc1)C(=O)Nc1cc(OC)c(OC)c(OC)c1 | 74 |
| COc1cccc(NC(=O)N(Cc2ccccc2)Cc2ccccc2)c1 | 87 |
| O=C(O)c1ccc(NC(=O)N(Cc2ccccc2)Cc2ccccc2)cc1 | 14 |
| Cc1ccc(NC(=O)N(Cc2ccccc2)Cc2ccccc2)cc1 | 87 |
| CCCCN(Cc1ccccc1)C(=O)Nc1cc(Cl)cc(Cl)c1 | 91 |
| CCCCN(CCCC)C(=O)Nc1cc(Cl)ccc1C | 75 |
| O=C(Nc1ccc(Cl)cc1)N(Cc1ccccc1)c1ccccc1 | 68 |
| Cc1ccc(NC(=O)N(C(C)C)C(C)C)c(C)c1 | -1 |

| Structure (SMILES) | inhibition [%] |
| --- | --- |
| CCCCN(Cc1ccccc1)C(=O)Nc1cc(Cl)ccc1O | 86 |
| CCCCN(CCCC)C(=O)Nc1cccc(C)c1C | 88 |
| COc1ccc(OC)c(NC(=O)N(Cc2ccccc2)Cc2ccccc2)c1 | 88 |
| CCCCN(CCCC)C(=O)Nc1ccccc1Br | 51 |
| CC(=O)c1cccc(NC(=O)N(Cc2ccccc2)Cc2ccccc2)c1 | 81 |
| CCCCN(Cc1ccccc1)C(=O)Nc1cccc(Cl)c1OC | 85 |
| CCCCN(CCCC)C(=O)Nc1c(C)cccc1C | 85 |
| COc1ccc(NC(=O)N(Cc2ccccc2)Cc2ccccc2)cc1 | 72 |
| CCCCN(Cc1ccccc1)C(=O)Nc1cc(Cl)ccc1OC | 81 |
| CCCCN(Cc1ccccc1)C(=O)Nc1cccc(C)c1 | 92 |
| CCCCN(CCCC)C(=O)Nc1ccc(Cl)cc1C | 88 |
| O=C(Nc1ccc(Cl)cc1)N(Cc1ccccc1)Cc1ccccc1 | 78 |
| Cc1cccc(NC(=O)N(Cc2ccccc2)Cc2ccccc2)c1 | 89 |
| CCCCN(C)C(=O)Nc1ccc(Cl)c(Cl)c1 | 64 |
| CCN(CC)C(=O)Nc1ccc(C)cc1C | 18 |
| CCCCN(Cc1ccccc1)C(=O)Nc1ccc(Cl)c(Cl)c1 | 96 |
| O=C(Nc1ccccc1Cl)N(Cc1ccccc1)Cc1ccccc1 | 88 |
| CCCCN(Cc1ccccc1)C(=O)Nc1cccc(Cl)c1 | 89 |
| Cc1ccccc1NC(=O)N(Cc1ccccc1)Cc1ccccc1 | 77 |
| O=C(Nc1ccccc1Br)N(Cc1ccccc1)Cc1ccccc1 | 94 |
| O=C(Nc1ccc(I)cc1)N(Cc1ccccc1)Cc1ccccc1 | 85 |
| O=C(Nc1cccc([N+](=O)[O-])c1)N(Cc1ccccc1)Cc1ccccc1 | 81 |
| Cc1ccc(NC(=O)N(C)C)c(C)c1 | -7 |
| CCCCN(Cc1ccccc1)C(=O)Nc1ccc(C)c(C)c1 | 87 |
